# Assay results collected from several papers.
# rep methyltransferase: Replicase polyprotein 1ab, methyltransferase (rep, Severe acute respiratory syndrome coronavirus 2, UniProt P0DTD1)
# rep main protease: Replicase polyprotein 1ab, main protease (rep, Severe acute respiratory syndrome coronavirus 2, UniProt P0DTD1)
SMILES,target,observed,mode,method,quantity,result
CC(=O)Nc1ccc(N2C(=O)c3cccc4c(Cl)ccc(c34)C2=O)cc1,rep methyltransferase,enzyme activity,inhibitor,,IC50,221 µM
CSc1ccc(N(Cc2cc(Cl)cs2)C(=O)Cc2cncc3ccccc23)cc1,rep main protease,binding,,MST,Kd,1.4 µM
O=C(Nc1ccccc1C(=O)NC1CCCCNC1=O)c1cc2ccccc2s1 (stereo not drawn),rep methyltransferase,enzyme activity,inhibitor,,IC50,62.8 µM
CN1C(=O)C(N2CCCCC2)S/C1=C\C(=O)O (stereo not drawn),rep main protease,enzyme activity,inhibitor,,IC50,11.6 µM
CCOC(=O)c1c(-c2cccs2)csc1N,rep methyltransferase,enzyme activity,inhibitor,,IC50,38.2 µM
CS/C(N)=C(C#N)/C(C#N)=C(\N)SC,rep main protease,enzyme activity,inhibitor,,IC50,6.17 µM
O=c1oc2cc(O)ccc2c2ccccc12,rep main protease,binding,,SPR,Kd,52.7 µM
COc1ccc(N(Cc2cc(Cl)cs2)C(=O)Cc2cncc3ccccc23)cc1,rep main protease,binding,,MST,Kd,1.5 µM
FC(F)(F)c1cc(NC(=S)Nc2ccc(Br)cc2-c2nnn[nH]2)cc(C(F)(F)F)c1,rep main protease,enzyme activity,inhibitor,,IC50,> 20 µM
